Laboratory results taken from ChEMBL document CHEMBL1126849, “Synthesis of A-ring fluorinated derivatives of (17 alpha,20E/Z)-[125I]iodovinylestradiols: effect on receptor binding and receptor-mediated target tissue uptake” (J Med Chem, 1993).

How the values were obtained:
[1] = tested on: Rattus norvegicus; experiment: Biodistribution in uterus of immature female rat after 1 hr administration of 3 micro Ci (111 kBq) in the presence of (+E2); format: ADME, organism-based; settings: in vivo
How it was run: (§1)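 Immature female Long Evans rats (21–24 days, 45–70 g), 3–5 per group, unanesthetized in retention cages, given 3 μCi (111 kBq) 125I-labeled steroid by lateral tail vein. Vehicle: ethanol diluted with saline containing 1% Tween-80, final ethanol 9%. +E2 group co-injected 60 μg unlabeled estradiol (1 h only). Killed under ether; tissues KCl-washed, weighed, gamma-counted. Output: %ID/g (mean, SE) and uterus to blood or nontarget (muscle, spleen, lungs) ratios.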

[2] = target: T1, Estrogen receptor (Mus musculus) (UniProt O08537+P19785); experiment: Relative binding affinity (RBA) for murine cytoplasmic estrogen receptor at 25 degree C for 2 hr; format: protein assay
T1 sequence (O08537 whole entry, looked up): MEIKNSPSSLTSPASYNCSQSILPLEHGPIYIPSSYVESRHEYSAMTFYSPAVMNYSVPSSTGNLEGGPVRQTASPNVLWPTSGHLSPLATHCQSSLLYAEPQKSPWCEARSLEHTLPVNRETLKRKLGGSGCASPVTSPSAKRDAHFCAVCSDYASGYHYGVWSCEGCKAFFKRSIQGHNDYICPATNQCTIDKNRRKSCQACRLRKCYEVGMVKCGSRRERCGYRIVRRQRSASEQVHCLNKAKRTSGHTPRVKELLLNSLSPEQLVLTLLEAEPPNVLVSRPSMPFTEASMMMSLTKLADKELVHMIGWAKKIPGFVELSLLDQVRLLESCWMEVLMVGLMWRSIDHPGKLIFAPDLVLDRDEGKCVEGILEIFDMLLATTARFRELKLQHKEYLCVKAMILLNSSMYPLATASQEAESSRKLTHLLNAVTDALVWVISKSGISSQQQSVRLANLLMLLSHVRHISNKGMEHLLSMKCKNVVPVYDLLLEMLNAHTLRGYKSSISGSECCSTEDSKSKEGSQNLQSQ
T1 sequence (P19785 whole entry, looked up): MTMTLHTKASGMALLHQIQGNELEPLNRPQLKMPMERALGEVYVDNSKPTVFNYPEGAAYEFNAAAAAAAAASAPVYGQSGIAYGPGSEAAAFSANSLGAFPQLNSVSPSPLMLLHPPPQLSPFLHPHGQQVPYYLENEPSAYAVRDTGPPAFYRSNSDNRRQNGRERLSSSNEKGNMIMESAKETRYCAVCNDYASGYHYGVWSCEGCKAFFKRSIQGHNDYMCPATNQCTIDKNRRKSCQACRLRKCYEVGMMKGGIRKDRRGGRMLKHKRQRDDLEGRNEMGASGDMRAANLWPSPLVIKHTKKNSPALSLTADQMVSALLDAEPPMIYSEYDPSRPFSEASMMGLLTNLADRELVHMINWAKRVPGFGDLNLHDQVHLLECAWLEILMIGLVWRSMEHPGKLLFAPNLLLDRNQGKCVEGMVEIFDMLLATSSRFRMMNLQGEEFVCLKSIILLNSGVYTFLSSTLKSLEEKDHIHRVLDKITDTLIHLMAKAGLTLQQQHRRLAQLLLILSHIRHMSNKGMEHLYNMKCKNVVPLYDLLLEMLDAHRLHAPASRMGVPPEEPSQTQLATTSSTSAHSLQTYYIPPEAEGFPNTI
How it was run: (§2)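 Murine uterine cytoplasmic extract incubated 2 h at 4 °C or at 25 °C with 20 nM [3H]estradiol and competitors at 2 nM–20 μM. RBA is taken as 100 × the ratio of competitor to unlabeled estradiol concentration needed for 50% competition of specific [3H]estradiol binding.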

[3] = tested on: Rattus norvegicus; experiment: Biodistribution in lungs of immature female rat after 3 hour administration of 3 micro Ci (111 kBq) in the absence of 60 microg estradiol; format: ADME, organism-based, Lung; settings: in vivo
How it was run: (§3)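 Immature female Long Evans rats (21–24 days, 45–70 g), three to five per group, given 125I-labeled steroid (3 μCi, 111 kBq) by lateral tail vein without anesthesia. Vehicle: ethanol diluted in saline with 1% Tween-80, final ethanol 9%, 0.22 μm filtered. +E2 groups received 60 μg unlabeled estradiol co-injected. Killed under ether at set times; tissues KCl-washed, blotted, weighed, gamma counted; %ID/g, mean with SE.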

[4] = target: T1, Estrogen receptor (Mus musculus); experiment: Relative binding affinity (RBA) for murine cytoplasmic estrogen receptor at 4C for 2 hr; format: protein assay; how it was run: as §2
[5] = tested on: Rattus norvegicus; experiment: Biodistribution in lungs of immature female rat after 1 hr administration of 3 micro Ci (111 kBq) in the absence of 60 microg estradiol; format: ADME, organism-based, Lung; settings: in vivo
How it was run: (§4)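 Immature female Long Evans rats (21–24 days, 45–70 g), unanesthetized in retention cages, given 3 µCi (111 kBq) 125I-labeled steroid i.v. via lateral tail vein. Vehicle was ethanol diluted in saline containing 1% Tween-80, giving 9% ethanol final. The blocking group received 60 µg unlabeled estradiol co-injected. Rats were killed under ether by axillary bleeding, and tissues were KCl-washed and gamma-counted. Data are %ID/g, mean ± SE, n=3–5.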

[6] = tested on: Rattus norvegicus; experiment: Biodistribution in thyroid of immature female rat after 12 hour administration of 3 micro Ci (111 kBq) in the absence of 60 microg estradiol; format: ADME, organism-based, Thyroid gland; settings: in vivo; how it was run: as §3
[7] = tested on: Rattus norvegicus; experiment: Biodistribution in uterus / blood of immature female rat after 12 hour administration of 3 micro Ci (111 kBq) in the absence of 60 microg estradiol; format: ADME, organism-based; settings: in vivo
How it was run: (§5)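 Same in vivo procedure: immature female Long Evans rats (21–24 days), three to five per group, 3 μCi (111 kBq) tracer i.v. via tail vein in 9% ethanol/saline/1% Tween-80, ± 60 μg estradiol co-injected at 1 h. Uterus %ID/g (gamma counting) divided by blood, or by nontarget organ (muscle, spleen, lungs), %ID/g to give ratios.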

[8] = tested on: Rattus norvegicus; experiment: Biodistribution in spleen of immature female rat after 1 hr administration of 3 micro Ci (111 kBq) in the absence of 60 microg estradiol; format: ADME, organism-based; settings: in vivo; how it was run: as §3
[9] = tested on: Rattus norvegicus; experiment: Biodistribution in muscle of immature female rat after 3 hour administration of 3 micro Ci (111 kBq) in the absence of 60 microg estradiol; format: ADME, organism-based, Muscle tissue; settings: in vivo; how it was run: as §3
[10] = tested on: Rattus norvegicus; experiment: Biodistribution in kidney of immature female rat after 1 hr administration of 3 micro Ci (111 kBq) in the presence of (+E2); format: ADME, organism-based; settings: in vivo; how it was run: as §4
[11] = tested on: Rattus norvegicus; experiment: Biodistribution in muscle of immature female rat after 1 hr administration of 3 micro Ci (111 kBq) in the absence of 60 microg estradiol; format: ADME, organism-based, Muscle tissue; settings: in vivo; how it was run: as §3
[12] = tested on: Rattus norvegicus; experiment: Biodistribution in muscle of immature female rat after 1 hr administration of 3 micro Ci (111 kBq) in the presence of (+E2); format: ADME, organism-based, Muscle tissue; settings: in vivo; how it was run: as §3
[13] = tested on: Rattus norvegicus; experiment: Biodistribution in kidney of immature female rat after 3 hour administration of 3 micro Ci (111 kBq) in the absence of 60 microg estradiol; format: ADME, organism-based; settings: in vivo; how it was run: as §4
[14] = tested on: Rattus norvegicus; experiment: Biodistribution in uterus / spleen, muscle, lungs of immature female rat after 3 hour administration of 3 micro Ci (111 kBq) in the absence of 60 microg estradiol; format: ADME, organism-based; settings: in vivo; how it was run: as §1
[15] = tested on: Rattus norvegicus; experiment: Biodistribution in uterus / spleen, muscle, lungs of immature female rat after 5 hour administration of 3 micro Ci (111 kBq) in the absence of 60 microg estradiol; format: ADME, organism-based; settings: in vivo; how it was run: as §1
[16] = target: T1, Estrogen receptor (Mus musculus); experiment: Relative binding affinity (RBA) for murine cytoplasmic estrogen receptor at 4C for 18 hr; format: protein assay
How it was run: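 Competitive binding on murine uterine cytoplasmic extract with 20 nM [3H]estradiol and competitor steroids at 2 nM–20 μM, incubated 18 h at 0–4 °C. RBA = 100 × ratio of […] concentration giving 50% competition for specific binding. Mean of three experiments with SD.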

[17] = tested on: Rattus norvegicus; experiment: Biodistribution in spleen of immature female rat after 5 hour administration of 3 micro Ci (111 kBq) in the absence of 60 microg estradiol; format: ADME, organism-based; settings: in vivo; how it was run: as §3
[18] = tested on: Rattus norvegicus; experiment: Biodistribution in blood of immature female rat after 3 hour administration of 3 micro Ci (111 kBq) in the absence of 60 microg estradiol; format: ADME, organism-based; settings: in vivo; how it was run: as §4
[19] = tested on: Rattus norvegicus; experiment: Biodistribution in blood of immature female rat after 1 hr administration of 3 micro Ci (111 kBq) in the absence of 60 microg estradiol; format: ADME, organism-based; settings: in vivo; how it was run: as §4
[20] = tested on: Rattus norvegicus; experiment: Biodistribution in thyroid of immature female rat after 3 hour administration of 3 micro Ci (111 kBq) in the absence of 60 microg estradiol; format: ADME, organism-based, Thyroid gland; settings: in vivo; how it was run: as §3
[21] = tested on: Rattus norvegicus; experiment: Biodistribution in uterus of immature female rat after 12 hour administration of 3 micro Ci (111 kBq) in the absence of 60 microg estradiol; format: ADME, organism-based; settings: in vivo; how it was run: as §1
[22] = tested on: Rattus norvegicus; experiment: Biodistribution in blood of immature female rat after 1 hr administration of 3 micro Ci (111 kBq) in the presence of (+E2); format: ADME, organism-based; settings: in vivo; how it was run: as §4
[23] = tested on: Rattus norvegicus; experiment: Biodistribution in liver of immature female rat after 12 hour administration of 3 micro Ci (111 kBq) in the absence of 60 microg estradiol; format: ADME, organism-based; settings: in vivo; how it was run: as §4
[24] = tested on: Rattus norvegicus; experiment: Biodistribution in thyroid of immature female rat after 1 hr administration of 3 micro Ci (111 kBq) in the presence of (+E2); format: ADME, organism-based, Thyroid gland; settings: in vivo; how it was run: as §3
[25] = tested on: Rattus norvegicus; experiment: Biodistribution in uterus of immature female rat after 5 hour administration of 3 micro Ci (111 kBq) in the absence of 60 microg estradiol; format: ADME, organism-based; settings: in vivo; how it was run: as §1
[26] = tested on: Rattus norvegicus; experiment: Biodistribution in thyroid of immature female rat after 1 hr administration of 3 micro Ci (111 kBq) in the absence of 60 microg estradiol; format: ADME, organism-based, Thyroid gland; settings: in vivo; how it was run: as §3
[27] = tested on: Rattus norvegicus; experiment: Biodistribution in liver of immature female rat after 1 hr administration of 3 micro Ci (111 kBq) in the absence of 60 microg estradiol; format: ADME, organism-based; settings: in vivo; how it was run: as §4
[28] = tested on: Rattus norvegicus; experiment: Biodistribution in uterus / spleen, muscle, lungs of immature female rat after 1 hr administration of 3 micro Ci (111 kBq) in the presence of (+E2); format: ADME, organism-based; settings: in vivo; how it was run: as §5
[29] = tested on: Rattus norvegicus; experiment: Biodistribution in blood of immature female rat after 12 hour administration of 3 micro Ci (111 kBq) in the absence of 60 microg estradiol; format: ADME, organism-based; settings: in vivo; how it was run: as §4

Compound | ID/g [1] [%] | RBA [2] | ID/g [3] [%] | RBA [4] | ID/g [5] [%] | ID/g [6] [%] | Uterus-to-blood radioactivity ratio (dimensionless) [7] [%] | ID/g [8] [%] | ID/g [9] [%] | ID/g [10] [%] | ID/g [11] [%] | ID/g [12] [%] | ID/g [13] [%] | Uterus to nontarget tissue (spleen, muscle, lungs) uptake ratio [14] [%] | uterus to nontarget tissue ratio [15] [%] | RBA [16] | ID/g [17] [%] | ID/g [18] [%] | ID/g [19] [%] | ID/g [20] [%] | also measured
C[C@]12CC[C@@H]3c4cc(F)c(O)cc4CC[C@H]3[C@@H]1CC[C@@]2(O)/C=C\I | 0.68 | 99 | 0.39 | 40.1 | 0.81 | 365 | 15.69 | 0.55 | 0.28 | 0.65 | 0.57 | 2.16 | 0.53 | 17.64 | 18.05 | 53.7 | 0.2 | 0.42 | 0.61 | 75.3 | ID/g [21]: 2.51%; ID/g [22]: 0.58%; ID/g [23]: 0.81%; ID/g [24]: 36.11%; ID/g [25]: 3.67%; ID/g [26]: 39%; ID/g [27]: 2.25%; uterus-to-nontarget tissue uptake ratio [28]: 0.51%; ID/g [29]: 0.17%
C[C@]12CC[C@@H]3c4ccc(O)c(F)c4CC[C@H]3[C@@H]1CC[C@@]2(O)/C=C/I | 0.77 | 29.1 | 0.57 | 58.7 | 0.89 | 385 | 2.76 | 0.59 | 0.31 | 0.87 | 0.46 | 0.58 | 0.59 | 11.38 | 10.41 | 55.9 | 0.17 | 0.96 | 0.78 | 128 | ID/g [21]: 0.43%; ID/g [22]: 0.81%; ID/g [23]: 0.59%; ID/g [24]: 65.69%; ID/g [25]: 1.82%; ID/g [26]: 71.61%; ID/g [27]: 2.91%; uterus-to-nontarget tissue uptake ratio [28]: 1.17%; ID/g [29]: 0.16%
